# According to ChEMBL document CHEMBL1221400, “Synthesis, antimalarial activity, and cellular toxicity of new arylpyrrolylaminoquinolines” (Bioorg Med Chem, 2010):
# Legend:
# [1] = Cytotoxicity against human K562 cells after 72 hrs by MTT assay; type: cell-based
# Method in brief: (§1)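 Cells were exposed to serial dilutions of compound for 72 h at 37 °C in 5% CO2. MTT was then added for another 3 h, and formazan was dissolved in SDS/DMF lysing buffer at pH 4.7. Absorbance was read at 550 nm against a 650 nm reference. […] Media: HMEC-1 in MCDB 131 with 10% FCS, EGF and hydrocortisone; K562 and WEHI 13 in RPMI 1640 with 10% FCS; HDF in DMEM with 10% FCS.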
# [2] = Cytotoxicity against mouse WEHI13 cells after 72 hrs by MTT assay; type: cell-based; method in brief: as §1
# Plasmodium falciparum [3] = test: Ratio of chloroquine IC50 to compound IC50 for chloroquine-resistant Plasmodium falciparum W2
# Plasmodium falciparum [4] = test: Antimalarial activity against chloroquine-sensitive Plasmodium falciparum D10 infected in human A+ RBC after 72 hrs by parasite LDH assay; type: functional, organism-based; details: D10, 72 h
# Method in brief: (§2)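 P. falciparum (D10 CQ-sensitive; W2 CQ-resistant) kept at 5% hematocrit in human A+ red cells in RPMI 1640 with 1% AlbuMax, hypoxanthine, 20 mM Hepes and glutamine, at 37 °C under 1% O2/5% CO2/94% N2. Asynchronous cultures (1–1.5% parasitaemia, 1% final hematocrit) were exposed to serial dilutions (final DMSO <1%) for 72 h. pLDH activity was read at OD650. IC50 given as mean ± SD of ≥3 experiments run in duplicate.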
# Plasmodium falciparum [5] = test: Antimalarial activity against chloroquine-resistant Plasmodium falciparum W2 infected in human A+ erythrocytes after 72 hrs by parasite LDH assay; type: functional, organism-based; details: W2, 72 h; method in brief: as §2
# Plasmodium falciparum [6] = test: Ratio of IC50 for chloroquine-resistant Plasmodium falciparum W2 to IC50 for chloroquine-sensitive Plasmodium falciparum D10
# [7] = Cytotoxicity against HMEC1 cells after 72 hrs by MTT assay; type: cell-based, HMEC-1; details: human; method in brief: as §1
# Plasmodium falciparum [8] = test: Ratio of chloroquine IC50 to compound IC50 for chloroquine-sensitive Plasmodium falciparum D10
# [9] = Lipid accumulation ratio of the compound at pH 7.4; type: physicochemical
# [10] = Distribution coefficient, log D of the compound at pH 7.4; type: physicochemical; details: octanol/water
# [11] = Vacuolar accumulation ratio of the compound at pH 5.2; type: ADME
# [12] = Octanol-water partition coefficient, log P of the compound; type: physicochemical
# [13] = Cytotoxicity against HDF after 72 hrs by MTT assay; type: cell-based; details: human; method in brief: as §1
# [14] = Inhibition of beta-hematin formation assessed as molar equivalents by BHIA assay relative to hemin; type: functional
SMILES,CC50 at 72 h [1] [nM],CC50 at 72 h [2] [nM],Ratio IC50 (Plasmodium falciparum [3]),IC50 (Plasmodium falciparum [4]) [nM],IC50 (Plasmodium falciparum [5]) [nM],Ratio IC50 (Plasmodium falciparum [6]),CC50 at 72 h [7] [nM],Ratio IC50 (Plasmodium falciparum [8]),Ratio [9],logD [10],Ratio [11],logP [12],CC50 at 72 h [13] [nM],IC50 [14] [equivalents]
CCN(CC)Cc1cc(-c2ccc(F)cc2)n(Nc2ccnc3cc(Cl)ccc23)c1C,2360,3020,5,61.6,79.8,1.3,18600,0.5,–,–,–,–,–,–
Cc1c(CN2CCCC2)cc(-c2ccc(F)cc2)n1Nc1ccnc2cc(Cl)ccc12,1660,2710,5.7,32.6,78.1,2.4,10100,0.8,2818.4,3.45,1548.8,4.86,–,–
Cc1c(CN2CCCC2)cc(-c2ccc(C(F)(F)F)cc2)n1Nc1ccnc2cc(Cl)ccc12,1220,2680,6.7,58,59,1,4700,0.5,52480.8,4.72,912,5.28,–,–
CCN(CC)Cc1cc(-c2ccc(C)cc2)n(Nc2ccnc3cc(Cl)ccc23)c1C,–,3650,6.4,32.7,55.4,1.7,7050,0.6,–,–,–,–,10300,–
Cc1ccc(-c2cc(CN3CCCC3)c(C)n2Nc2ccnc3cc(Cl)ccc23)cc1,–,4480,5.4,30.7,65.8,2.1,7150,0.6,8128.3,3.91,1862.1,5.19,13200,0.45
CCN(CC)Cc1cc(-c2ccc(N)cc2)n(Nc2ccnc3cc(Cl)ccc23)c1C,–,–,0.9,53.4,313,5.8,–,0.5,–,–,–,–,–,–
Cc1c(CN2CCCC2)cc(-c2ccc(N)cc2)n1Nc1ccnc2cc(Cl)ccc12,–,–,0.5,43.1,455,10.6,–,0.5,107.1,2.03,16982.4,4.38,–,–
CCN(CC)Cc1cc(-c2ccc(Cl)cc2)n(CCCNc2ccnc3cc(Cl)ccc23)c1C,–,–,2.3,26,180,6.9,–,0.7,–,–,–,–,–,–
Cc1c(CN2CCCC2)cc(-c2ccc(Cl)cc2)n1CCCNc1ccnc2cc(Cl)ccc12,–,–,1.7,22.7,243,10.7,–,0.8,223.9,2.35,24547.1,4.38,–,0.82
Cc1c(CN2CCCC2)cc(-c2ccc(Cl)cc2)n1Nc1ccnc2cc(Cl)ccc12,–,2060,–,–,–,1.6,7180,–,11481.5,4.06,1513.6,5.17,–,0.36
Cc1c(CN2CCCC2)cc(-c2ccccc2)n1Nc1ccnc2cc(Cl)ccc12,2920,3880,–,–,–,3.3,12900,–,1905.5,3.28,1698.2,4.6,–,0.54
CCN(CC)Cc1cc(-c2ccccc2)n(Nc2ccnc3cc(Cl)ccc23)c1C,3620,4380,–,–,–,1.4,16700,–,–,–,–,–,–,–
CCN(CC)Cc1cc(-c2ccc(Cl)cc2)n(Nc2ccnc3cc(Cl)ccc23)c1C,–,1450,–,–,–,1.6,5810,–,–,–,–,–,–,–
CCN(CC)CCCC(C)Nc1ccnc2cc(Cl)ccc12 (stereo unspecified) [CHLOROQUINE],> 25000,> 38000,–,–,–,–,> 32000,–,–,–,–,–,> 38000,1.27
